Assays:
Assay type in all cases: functional
CCRF-CEM = assay: Cytotoxicity against human CCRF-CEM cells
HL-60(TB) = assay: Cytotoxicity against human HL-60(TB) cells
Summary of the method: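 Tested within the NCI 60-cell-line screen, with GI50 as the read-out. Values are the average of two independent experiments. The lowest concentration tested was 10 nM.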

MOLT-4 = assay: Cytotoxicity against human MOLT4 cells
Summary of the method: (§1)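 Tested in a 60-cell-line human tumor panel screen; the read-out is growth inhibition, reported as GI50 for each cell line.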

SR = assay: Cytotoxicity against human SR cells
Summary of the method: (§2)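 Cell line run as part of the 60-cell-line screening panel; growth inhibition was reported as a GI50 for each line.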

A549 = assay: Cytotoxicity against human A549 cells; summary of the method: as §1
HOP-62 = assay: Cytotoxicity against human HOP62 cells; summary of the method: as §1
COLO 205 = assay: Cytotoxicity against human COLO205 cells; summary of the method: as §1
HCC 2998 = assay: Cytotoxicity against human HCC2998 cells; summary of the method: as §1
HCT-116 = assay: Cytotoxicity against human HCT116 cells; summary of the method: as §1
[1] = Cytotoxicity against human HCT15 cells; summary of the method: as §1
HT-29 = assay: Cytotoxicity against human HT-29 cells; summary of the method: as §1
KM12 = assay: Cytotoxicity against human KM12 cells; summary of the method: as §1
SF-268 = assay: Cytotoxicity against human SF268 cells; summary of the method: as §1
SF-295 = assay: Cytotoxicity against human SF295 cells; summary of the method: as §1
SF-539 = assay: Cytotoxicity against human SF539 cells; summary of the method: as §1
SNB-19 = assay: Cytotoxicity against human SNB19 cells; summary of the method: as §1
SNB-75 = assay: Cytotoxicity against human SNB75 cells; summary of the method: as §2
U-251 = assay: Cytotoxicity against human U251 cells; summary of the method: as §2
LOX IMVI = assay: Cytotoxicity against human LOXIMVI cells; summary of the method: as §1
MDA-MB-435 = assay: Cytotoxicity against human MDA-MB-435 cells; summary of the method: as §1
NCI-H322M = assay: Cytotoxicity against human NCI-H322M cells; summary of the method: as §1
NCI-H460 = assay: Cytotoxicity against human NCI-H460 cells; summary of the method: as §1
SK-MEL-2 = assay: Cytotoxicity against human SK-MEL-2 cells; summary of the method: as §1
SK-MEL-5 = assay: Cytotoxicity against human SK-MEL-5 cells; summary of the method: as §1
[2] = Cytotoxicity against human UACC257 cells; summary of the method: as §2
[3] = Cytotoxicity against human UACC62 cells; summary of the method: as §2
IGROV-1 = assay: Cytotoxicity against human IGROV1 cells; summary of the method: as §1
[4] = Cytotoxicity against human OVCAR4 cells; summary of the method: as §1
[5] = Cytotoxicity against human OVCAR5 cells; summary of the method: as §1
[6] = Cytotoxicity against human NCI-ADR-RES cells; summary of the method: as §1
SK-OV-3 = assay: Cytotoxicity against human SKOV3 cells; summary of the method: as §1
786-0 = assay: Cytotoxicity against human 786-0 cells; summary of the method: as §1
A498 = assay: Cytotoxicity against human A498 cells; summary of the method: as §1
ACHN = assay: Cytotoxicity against human ACHN cells; summary of the method: as §1
CAKI-1 = assay: Cytotoxicity against human Caki1 cells; summary of the method: as §1
SN12C = assay: Cytotoxicity against human SN12C cells; summary of the method: as §1
TK-10 = assay: Cytotoxicity against human TK10 cells; summary of the method: as §2
PC-3 = assay: Cytotoxicity against human PC3 cells; summary of the method: as §1
DU-145 = assay: Cytotoxicity against human DU145 cells; summary of the method: as §1
MCF7 = assay: Cytotoxicity against human MCF7 cells; summary of the method: as §1
MDA-MB-231 = assay: Cytotoxicity against human MDA-MB-231 cells; summary of the method: as §1
BT-549 = assay: Cytotoxicity against human BT549 cells; summary of the method: as §1
T47D = assay: Cytotoxicity against human T47D cells; summary of the method: as §2
[7] = read-out: pLC50 (the source's name) (converted)

## COc1cc(/C=C/c2cc(OC)c3cc[nH]c3c2)cc2c1O[C@]1(C)CC[C@@H](O)C(C)(C)[C@H]1C2
CCRF-CEM
  GI50: 151 nM
CCRF-CEM; [7]
  CC50: > 100000 nM
HL-60(TB)
  GI50: 138 nM
HL-60(TB); [7]
  CC50: > 100000 nM
HL-60(TB); read-out: pTGI (converted)
  TGI: 1320 nM
MOLT-4
  GI50: 91.2 nM
MOLT-4; [7]
  CC50: > 100000 nM
MOLT-4; read-out: pTGI (converted)
  TGI: 490 nM
SR
  GI50: 302 nM
SR; [7]
  CC50: > 100000 nM
SR; read-out: pTGI (converted)
  TGI: 5620 nM
A549
  GI50: 871 nM
A549; [7]
  CC50: > 100000 nM
A549; read-out: pTGI (converted)
  TGI: 17800 nM
HOP-62
  GI50: 501 nM
HOP-62; [7]
  CC50: 9550 nM
HOP-62; read-out: pTGI (converted)
  TGI: 2400 nM
COLO 205
  GI50: 219 nM
COLO 205; [7]
  CC50: 891 nM
COLO 205; read-out: pTGI (converted)
  TGI: 447 nM
HCC 2998
  GI50: 2240 nM
HCC 2998; [7]
  CC50: 49000 nM
HCC 2998; read-out: pTGI (converted)
  TGI: 11200 nM
HCT-116
  GI50: 537 nM
HCT-116; [7]
  CC50: 6030 nM
HCT-116; read-out: pTGI (converted)
  TGI: 2040 nM
[1]; HCT-15
  GI50: 398 nM
[1]; HCT-15, read-out: pLC50 (the source's name) (converted)
  CC50: > 100000 nM
[1]; HCT-15, read-out: pTGI (converted)
  TGI: 7940 nM
HT-29
  GI50: 288 nM
HT-29; [7]
  CC50: > 100000 nM
HT-29; read-out: pTGI (converted)
  TGI: 1780 nM
KM12
  GI50: 191 nM
KM12; [7]
  CC50: 3630 nM
KM12; read-out: pTGI (converted)
  TGI: 468 nM
SF-268
  GI50: 282 nM
SF-268; [7]
  CC50: 10000 nM
SF-268; read-out: pTGI (converted)
  TGI: 10200 nM
SF-295; read-out: GI50
  GI50: 55 nM
SF-295; read-out: pGI50 (converted)
  GI50: 55 nM
SF-295; [7]
  CC50: 794 nM
SF-295; read-out: pTGI (converted)
  TGI: 224 nM
SF-539
  GI50: 141 nM
SF-539; [7]
  CC50: 3090 nM
SF-539; read-out: pTGI (converted)
  TGI: 468 nM
SNB-19
  GI50: 676 nM
SNB-19; [7]
  CC50: > 100000 nM
SNB-19; read-out: pTGI (converted)
  TGI: 7080 nM
SNB-75
  GI50: 93.3 nM
SNB-75; read-out: pTGI (converted)
  TGI: 468 nM
U-251
  GI50: 331 nM
U-251; [7]
  CC50: 31600 nM
U-251; read-out: pTGI (converted)
  TGI: 3630 nM
LOX IMVI
  GI50: 389 nM
LOX IMVI; [7]
  CC50: 4470 nM
LOX IMVI; read-out: pTGI (converted)
  TGI: 1480 nM
MDA-MB-435
  GI50: 355 nM
MDA-MB-435; [7]
  CC50: > 100000 nM
MDA-MB-435; read-out: pTGI (converted)
  TGI: 2570 nM
NCI-H322M
  GI50: 3550 nM
NCI-H322M; [7]
  CC50: > 100000 nM
NCI-H322M; read-out: pTGI (converted)
  TGI: 37200 nM
NCI-H460
  GI50: 380 nM
NCI-H460; [7]
  CC50: 37200 nM
NCI-H460; read-out: pTGI (converted)
  TGI: 2290 nM
SK-MEL-2
  GI50: 309 nM
SK-MEL-2; [7]
  CC50: > 100000 nM
SK-MEL-2; read-out: pTGI (converted)
  TGI: 1740 nM
SK-MEL-5
  GI50: 178 nM
SK-MEL-5; [7]
  CC50: 708 nM
SK-MEL-5; read-out: pTGI (converted)
  TGI: 355 nM
[2]; UACC-257
  GI50: 295 nM
[2]; UACC-257, read-out: pTGI (converted)
  TGI: 759 nM
[3]; UACC-62
  GI50: 162 nM
[3]; UACC-62, read-out: pLC50 (the source's name) (converted)
  CC50: 955 nM
[3]; UACC-62, read-out: pTGI (converted)
  TGI: 398 nM
IGROV-1
  GI50: 977 nM
IGROV-1; [7]
  CC50: > 100000 nM
IGROV-1; read-out: pTGI (converted)
  TGI: 13500 nM
[4]; OVCAR-4
  GI50: 871 nM
[4]; OVCAR-4, read-out: pLC50 (the source's name) (converted)
  CC50: > 100000 nM
[4]; OVCAR-4, read-out: pTGI (converted)
  TGI: 26900 nM
[5]; OVCAR-5
  GI50: 1000 nM
[5]; OVCAR-5, read-out: pLC50 (the source's name) (converted)
  CC50: > 100000 nM
[5]; OVCAR-5, read-out: pTGI (converted)
  TGI: 6030 nM
[6]
  GI50: 2090 nM
[6]; [7]
  CC50: > 100000 nM
[6]; read-out: pTGI (converted)
  TGI: 20000 nM
SK-OV-3
  GI50: 339 nM
SK-OV-3; read-out: pTGI (converted)
  TGI: 1290 nM
786-0
  GI50: 72.4 nM
  LC50 (concentration killing 50% of cells): 3020 nM
786-0; read-out: pTGI (converted)
  TGI: 468 nM
A498
  GI50: 245 nM
A498; read-out: pTGI (converted)
  TGI: 813 nM
ACHN
  GI50: 575 nM
  LC50 (concentration killing 50% of cells): > 100000 nM
ACHN; read-out: pTGI (converted)
  TGI: 6920 nM
CAKI-1
  GI50: 79.4 nM
  LC50: 851 nM
CAKI-1; read-out: pTGI (converted)
  TGI: 269 nM
SN12C
  GI50: 6170 nM
  LC50: > 100000 nM
SN12C; read-out: pTGI (converted)
  TGI: 51300 nM
TK-10
  GI50: 1550 nM
  LC50: > 100000 nM
TK-10; read-out: pTGI (converted)
  TGI: 11000 nM
PC-3
  GI50: 191 nM
  LC50: > 100000 nM
PC-3; read-out: pTGI (converted)
  TGI: 1780 nM
DU-145
  GI50: 1070 nM
  LC50 (50% lethal concentration): > 100000 nM
DU-145; read-out: pTGI (converted)
  TGI: 4370 nM
MCF7
  GI50: 389 nM
  LC50: > 100000 nM
MCF7; read-out: pTGI (converted)
  TGI: 2000 nM
MDA-MB-231
  GI50: 851 nM
  LC50: > 100000 nM
MDA-MB-231; read-out: pTGI (converted)
  TGI: 4570 nM
BT-549
  GI50: 229 nM
BT-549; [7]
  CC50: > 100000 nM
BT-549; read-out: pTGI (converted)
  TGI: 3090 nM
T47D
  GI50: 2820 nM
T47D; [7]
  CC50: > 100000 nM
T47D; read-out: pTGI (converted)
  TGI: 50100 nM

Source: ChEMBL document CHEMBL3232844, “Synthesis and structure activity relationships of schweinfurthin indoles” (2014)
